ChEMBL document CHEMBL4020827, “Targeting Multiple Effector Pathways in Pancreatic Ductal Adenocarcinoma with a G-Quadruplex-Binding Small Molecule” (J Med Chem, 2018)

What was measured:
PANC-1 [1] = test: Effect on PFKFB4 gene expression in human PANC1 cells at 400 nM after 6 hrs by RNA sequence analysis relative to control; assay type: functional
MIA PaCa-2 [2] = test: Effect on ULK1 gene expression in human MIAPaCa2 cells at 400 nM after 6 hrs by RNA sequence analysis relative to control; assay type: functional
Summary of the method: (§1)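 RNA-seq: cells seeded overnight in 60 mm plates (PANC-1 0.35 x 10^6, MIA PaCa-2 1.5 x 10^6 cells/well), then exposed to 400 nM compound for 6 or 24 h against untreated controls. Cell lines mycoplasma-free by RNA-capture ELISA and STR-profiled. Differentially expressed genes called at FDR < 0.1.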

MIA PaCa-2 [3] = test: Effect on PIK3R3 gene expression in human MIAPaCa2 cells at 400 nM after 6 hrs by RNA sequence analysis relative to control; assay type: functional
MIA PaCa-2 [4] = test: Effect on GLI1 gene expression in human MIAPaCa2 cells at 400 nM after 6 hrs by RNA sequence analysis relative to control; assay type: functional
Summary of the method: (§2)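 PANC-1 (0.35 x 10^6) or MIA PaCa-2 (1.5 x 10^6) cells seeded overnight in 60 mm plates, then exposed to 400 nM compound for 6 or 24 h; untreated cells as controls. Cells were mycoplasma-free and STR-certified. Differential expression by RNA-seq, called at FDR < 0.1.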

MIA PaCa-2 [5] = test: Effect on MAPK12 gene expression in human MIAPaCa2 cells at 400 nM after 24 hrs by RNA sequence analysis relative to control; assay type: functional
MIA PaCa-2 [6] = test: Effect on AKT1 gene expression in human MIAPaCa2 cells at 400 nM after 6 hrs by RNA sequence analysis relative to control; assay type: functional; summary of the method: as §2
PANC-1 [7] = test: Effect on PIK3R3 gene expression in human PANC1 cells at 400 nM after 6 hrs by RNA sequence analysis relative to control; assay type: functional
PANC-1 [8] = test: Effect on FASN gene expression in human PANC1 cells at 400 nM after 6 hrs by RNA sequence analysis relative to control; assay type: functional; summary of the method: as §2
MIA PaCa-2 [9] = test: Effect on IGF2 gene expression in human MIAPaCa2 cells at 400 nM after 24 hrs by RNA sequence analysis relative to control; assay type: functional; summary of the method: as §2
PANC-1 [10] = test: Effect on PRKCZ gene expression in human PANC1 cells at 400 nM after 24 hrs by RNA sequence analysis relative to control; assay type: functional; summary of the method: as §1
MIA PaCa-2 [11] = test: Effect on GLI2 gene expression in human MIAPaCa2 cells at 400 nM after 6 hrs by RNA sequence analysis relative to control; assay type: functional; summary of the method: as §2
PANC-1 [12] = test: Effect on MAPK11 gene expression in human PANC1 cells at 400 nM after 24 hrs by RNA sequence analysis relative to control; assay type: functional
MIA PaCa-2 [13] = test: Effect on ROBO3 gene expression in human MIAPaCa2 cells at 400 nM after 24 hrs by RNA sequence analysis relative to control; assay type: functional; summary of the method: as §1
PANC-1 [14] = test: Effect on PCK2 gene expression in human PANC1 cells at 400 nM after 24 hrs by RNA sequence analysis relative to control; assay type: functional
[15] = Binding affinity to 5'-FAM/3'-TAMRA labeled KRAS21 promoter G-quadruplex DNA (unknown origin) assessed as change in melting temperature at 1 uM by FRET assay
Summary of the method: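 FRET melting of FAM/TAMRA dual-labelled promoter G4 oligonucleotides, 400 nM, annealed at 95 °C for 10 min in 60 mM potassium cacodylate (pH 7.4) then cooled to RT. Ligand at 1 μM in solution with 50 mM K+. Fluorescence (ex 450–495, em 515–545 nm) read every 0.5 °C over 30–100 °C with a 30 sec hold per step. ΔTm from curve fitting; triplicate measurements.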

PANC-1 [16] = test: Effect on PFKFB4 gene expression in human PANC1 cells at 400 nM after 24 hrs by RNA sequence analysis relative to control; assay type: functional
MIA PaCa-2 [17] = test: Effect on FASN gene expression in human MIAPaCa2 cells at 400 nM after 24 hrs by RNA sequence analysis relative to control; assay type: functional; summary of the method: as §2
[18] = Binding affinity to 5'-FAM/3'-TAMRA labeled T-loop duplex DNA (unknown origin) assessed as change in melting temperature at 1 uM by FRET assay
Summary of the method: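 FRET melting with FAM/TAMRA dual-labelled oligonucleotides at 400 nM, annealed at 95 °C for 10 min in 60 mM potassium cacodylate pH 7.4 and slowly cooled. Ligand final 1 μM; solution contains 50 mM K+. Fluorescence read every 0.5 °C over 30–100 °C with 30 s hold, excitation 450–495 nm and emission 515–545 nm. ΔTm from curve fitting, triplicate measurements.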

PANC-1 [19] = test: Effect on TP73 gene expression in human PANC1 cells at 400 nM after 6 hrs by RNA sequence analysis relative to control; assay type: functional; summary of the method: as §1
PANC-1 [20] = test: Effect on IQSEC1 gene expression in human PANC1 cells at 400 nM after 6 hrs by RNA sequence analysis relative to control; assay type: functional
[21] = Drug uptake in tumor at flank region of CD-1 nude mouse xenografted with human MIAPaCa2 cells at 15 mg/kg, iv measured after 4 hrs; assay type: ADME, organism-based, Neoplasm; conditions: in vivo
MIA PaCa-2 [22] = test: Effect on PCK2 gene expression in human MIAPaCa2 cells at 400 nM after 6 hrs by RNA sequence analysis relative to control; assay type: functional
[23] = Selectivity index, ratio of IC50 for human WI38 cells to IC50 for human MIAPaCa2 cells; assay type: functional
Summary of the method: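 SRB growth-inhibition assay over 96 h with compounds dissolved in water; cells grown in 10 % FBS at 37 °C, 5% CO2. Absorbance at 540 nm as a percentage of untreated wells gives the IC50. Values are averages of >3 determinations, with the ratio taken as WI-38 IC50 over MIA PaCa-2 IC50.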

[24] = Binding affinity to 5'-FAM/3'-TAMRA labeled human telomeric F21T G-quadruplex DNA by direct fluorescence method
Summary of the method: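 Buffer was 50 mM KCl, 10 mM Tris-HCl, 1 mM EDTA, pH 7.3, 25 °C, quartz cuvette. Quenching of ligand emission at 570 nm tracked; KD from a quadratic quenching fit.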

MIA PaCa-2 [25] = test: Antitumor activity against human MIAPaCa2 cells xenografted in CD-1 nude mouse assessed as change in tumor volume at 15 mg/kg, iv administered twice weekly for 4 weeks measured on day 62 relative to control; assay type: functional
Summary of the method: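 Female CD-1 nude mice (2-3 months, 20−25 g) given 5 x 10^6 MIA PaCa-2 cells subcutaneously in right flank with Matrigel; dosing began once tumors were established (approx. 13 days, mean 0.05 cm3). Eight mice/group, IV in saline twice weekly for 28 days (8 doses) against a saline group. Tumors measured by calliper (length × width × height × π/6), with body weight. Student's t test.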

MIA PaCa-2 [26] = test: Effect on TEAD4 gene expression in human MIAPaCa2 cells at 400 nM after 24 hrs by RNA sequence analysis relative to control; assay type: functional; summary of the method: as §1
MIA PaCa-2 [27] = test: Effect on SHC2 gene expression in human MIAPaCa2 cells at 400 nM after 24 hrs by RNA sequence analysis relative to control; assay type: functional; summary of the method: as §1

In the case of `O=C1c2ccc3c4c(c(NCCN5CCCC5)cc(c24)C(=O)N1CCCN1CCOCC1)C(=O)N(CCCN1CCOCC1)C3=O`, the log2FC (PANC-1 [1]) is reported as -0.57, the log2FC (MIA PaCa-2 [2]) is reported as 0.03 and the log2FC (MIA PaCa-2 [3]) is reported as -0.28. It also gave a log2FC (MIA PaCa-2 [4]) of -0.61, a log2FC (MIA PaCa-2 [5]) of -1.23 and a log2FC (MIA PaCa-2 [6]) of -0.2. The log2FC (PANC-1 [7]) was -0.16, the log2FC (PANC-1 [8]) was -0.73 and the log2FC (MIA PaCa-2 [9]) was 0.72. The log2FC (PANC-1 [10]) was -1.23, the log2FC (MIA PaCa-2 [11]) was -1.17 and the log2FC (PANC-1 [12]) was -1.6. The log2FC (MIA PaCa-2 [13]) was -0.53, the log2FC (PANC-1 [14]) was -0.56 and the ΔTm [15] was 11 °C. It also gave a log2FC (PANC-1 [16]) of -0.74, a log2FC (MIA PaCa-2 [17]) of -0.54 and a ΔTm [18] of 0.6 °C. For the same molecule, the log2FC (PANC-1 [19]) was -1.44, the log2FC (PANC-1 [20]) was -0.86 and the Drug uptake [21] was “Active”. For the same molecule, the log2FC (MIA PaCa-2 [22]) was 0.26, the “Ratio IC50” value [23] was 170 and the Kd [24] was 67 nM. It also gave an Activity (MIA PaCa-2 [25]) of -85%, a log2FC (MIA PaCa-2 [26]) of -0.31 and a log2FC (MIA PaCa-2 [27]) of -1.96.
